What was measured:
[1] = folding enthalpy; higher = less favourable; fluorescence melt of hairpins on a sequencing array, two-state fit; settings: sodium 0.088 M
How it was run: (§1)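 On a sequenced MiSeq flow cell, library hairpins with annealed Cy3 and quencher oligos were imaged for Cy3 fluorescence in 2.5 °C steps up to 60 °C, in 50 mM Na-HEPES pH 8.0, 25 mM NaCl. Normalisation used pre-quench Cy3 and control constructs. Bootstrapped two-state fits gave melting temperature and folding enthalpy, combined by inverse variance across four replicates and with fitted temperatures raised by 9.35 °C to match UV melts.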

[2] = melting temperature; fluorescence melt of hairpins on a sequencing array, two-state fit, raised by 9.35 °C to match UV melts; settings: sodium 0.088 M
How it was run: as §1

Sequence	folding enthalpy [1] [kcal/mol]	Tm [2] [°C]
CGGAGCGGAAACGCACCG (((.(((....))).)))	-35	58.7
GGTTCCGGAAACGGGACC (((.(((....))).)))	-47.1	58.5
GTGTGCGAAAGCAGGCAC ((((((....)))..)))	-15.8	44.8
GGAGACGAAAGTCACTCC ((((((....)))..)))	-13.3	37.6
GCGGCCATCCGC ((((....))))	-18.5	60
GATGCCGAAAGGCAGATC ((((((....)))..)))	-15.6	52.2
GGCTCGTCGAAAGACGCC (((..(((....))))))	-9.65	42
GATGCTGGAAACAGCATC (((((((....)))))))	-41.2	66.9
GGATAGACGAAAGTCTCC (((..(((....))))))	-14.6	33.6
GCACCCCGAAAGGGTTGC (((.(((....))).)))	-34.8	55.1
GCTGTTGGAAACGACAGC (((((.(....).)))))	-40.7	54.7
GTTGGACCGAAAGGTAAC (((..(((....))))))	-20	35.8
GCTTGCGAAAGCACTAGC ((((((....)))..)))	-12.7	33.8
GTTATATCGAAAGATAAC (((..(((....))))))	-11.2	27.7
GCAAGCGAAAGCTGATGC ((((((....)))..)))	-16.3	45.7
GGTTAGGGAAACCTAATC (.(((((....))))).)	-27.7	37.9
GGTCACCGAAAGGTCACC (((.(((....))).)))	-25.6	43.9
GGATACCGAAAGGTTTCC (((.(((....))).)))	-37.6	50.2
GGCATCGGAAACGATGTC (.(((((....))))).)	-42.1	55.9

Sequence	folding enthalpy [1] [kcal/mol]	Tm [2] [°C]
GCCAACGAAAGTTCGGC ((((((....))).)))	-26.3	51.2
GTTGGCGAAAGCCGTAAC ((((((....)))..)))	-9.54	33.4
GGAAGGGGAAACCCTTTC (.(((((....))))).)	-24.2	44.7
GAGCACGAAAGTGTCTC ((((((....))).)))	-23.3	53.2
GCGTTAAAACGC ((((....))))	-21.4	50.3
GTGAGCGAAAGCTATCAC ((((((....)))..)))	-18.3	37.6
GACTCACGAAAGTGTGTC (((.(((....))).)))	-38.5	53.7
GCGCGGACGAAAGTCCGC (((..(((....))))))	-5.59	63.7
GATCGTGGAACGATC ((((((...))))))	-35.7	66.8
GGCTTTGGAAACGAAGTC (.(((.(....).))).)	-14.7	34.7
GGCGCTCGAAAGAGGGCC (((.(((....))).)))	-39.6	68.4
GATCAGAATGCTGATC ((((((....))))))	-28.1	47
GACCGGGGAAACCCGACC (..((((....))))..)	-11.4	30
GATCTTGGAAACAAGGTC ((.((((....)))).))	-33.9	44.2
GACTCCGAAAGGAATGTC ((((((....)))..)))	-17.7	38.6
GGCGTTGGAAACAATGCC (((.(((....))).)))	-53.7	56.5
GGAGCACGAAAGTGTCC (((.(((....))))))	-16.4	48.5
GATTCGGGAAACCGGATC (((.(((....))).)))	-39.6	49.3
GGAACGCCGAAAGGCTCC (((..(((....))))))	-9.39	33

Reference: the array DNA melting data of Ke et al. (doi:10.1101/2024.01.08.574731)
